Screening data (PubChem)
NPY-Y1 antag: antagonists of human neuropeptide Y receptor Y1 | P25929 | HEK293-CNG Y1 cells, membrane potential fluorescence; NPY at EC95, then isoproterenol | inhibition, % at 3.6 µM | actives 1% (n = 200,000) | AID 1040;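 active means inhibition above the campaign mean inhibition of all tested compounds plus 3 SD, cut at about 20% in these data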;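 further: 0% = DMSO wells given NPY plus isoproterenol and 100% = isoproterenol alone without NPY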
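Benchmarks – high control isoproterenol alone, low control NPY with isoproterenol · Material – HEK293 Y1/CNG channel cell line · Times – dye 3 h, compound 60 min room temperature, stimulation 45 min · Probe or stimulus – NPY (25 nM), isoproterenol (1 µM), Ro 20-1724 (25 µM) · Evaluation – % inhibition of NPY effect · Signal – fluorescence, membrane potential probe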
INS promoter inh: TRM-6 insulin promoter activity inhibition; actives 0.9% (n = 130,000); inhibition, % at 2 µM; AID 1273; TRM-6 cells, insulin promoter-eGFP reporter, imaging; reporter expression induced with tamoxifen;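 active means inhibition above the mean plus 3 SD, with well images judged a real hit on visual review, cut at about 60% in these data, passing the limit was not always enough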
RAM network inh: blocks the yeast RAM network | S. cerevisiae dse1pr::URA3 reporter, 5-FOA growth OD615, 2 d; analog-sensitive cbk1-as2 kinase mutant strain | inhibition, % at 50 µM | actives 1.8% (n = 190,000) | AID 868;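 active means inhibition above a set limit, 3 SD over mean compound inhibition, cut at about 8.4% in these data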;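 further: 0% = DMSO-only wells with no growth and 100% = 10 µM 1-NA-PP1 full growth; inhibition rescues growth on 5-FOA so higher OD means more RAM inhibition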
NPY Y2 blocker: NPY-Y2 (human) receptor antagonism. actives 0.99% (n = 140,000). NPY-Y2 expressing cells, antagonist mode. AID 793. P49146. inhibition, % at 2.7 µM; in the data active means inhibition above about 17%;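 further: 0% = vehicle with agonist challenge and 100% = reference antagonist with challenge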
Target sequence (P49146 whole entry, looked up): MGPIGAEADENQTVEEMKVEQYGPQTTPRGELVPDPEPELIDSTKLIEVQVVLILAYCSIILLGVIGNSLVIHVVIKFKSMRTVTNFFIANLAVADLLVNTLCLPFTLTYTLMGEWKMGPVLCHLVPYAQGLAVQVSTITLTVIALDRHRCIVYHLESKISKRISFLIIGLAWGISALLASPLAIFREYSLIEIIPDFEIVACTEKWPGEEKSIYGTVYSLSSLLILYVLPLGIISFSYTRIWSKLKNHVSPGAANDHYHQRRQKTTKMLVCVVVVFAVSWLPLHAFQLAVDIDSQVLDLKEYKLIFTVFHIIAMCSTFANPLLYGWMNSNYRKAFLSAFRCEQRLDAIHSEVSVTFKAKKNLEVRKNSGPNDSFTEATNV
NPY-Y2 PAM-ag: human NPY-Y2 potentiation or agonism, primary screen | actives 0.45% (n = 220,000) | activation, % at 3.6 µM | cells expressing NPY-Y2, potentiator/agonist read-out; in the data active means activation above about 27%;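 further: cells stimulated with NPY near EC25 plus isoproterenol at EC100; 0% = vehicle plus submaximal agonist and 100% = vehicle plus saturating agonist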
NPY1 pot ag: human NPY-Y1 potentiation or agonism, primary screen; P25929; AID 1304; activation, % at 3.6 µM; actives 0.37% (n = 220,000); NPY-Y1 expressing cells, potentiator/agonist activation; in the data active means activation above about 33%, passing the limit was not always enough;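 further: cells stimulated with NPY at EC10 then isoproterenol at EC100; 0% = low agonist plus stimulus and 100% = saturating agonist plus stimulus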
NPY-Y1 pot conf: human NPY-Y1 potentiation or agonism, confirmation; activation, % at 3.6 µM; shares compounds with NPY1 pot ag; actives 20% (n = 280); AID 1546; cell-based NPY-Y1 potentiator/agonist assay; in the data active means activation above about 45%;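 further: cells challenged with NPY at its EC10 plus isoproterenol stimulus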
NPY-Y2 counter: potentiates or activates NPY-Y2, counter-screen for NPY-Y1 hits; shares compounds with NPY1 pot ag; HEK293-CNG cells, membrane-potential fluorescence (FLIPR), 1536-well; activation, % at 3.6 µM; actives 20% (n = 280); in the data active means activation above about 33%
NPY-Y1 agonist: activates human NPY-Y1, counter-screen for NPY-Y1 potentiators. shares compounds with NPY1 pot ag. HEK293 Y1-CNGC, membrane potential fluorescence, agonist mode. activation, % at 3.6 µM. actives 50% (n = 280);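 active means percent activation above the mean of DMSO-only control wells plus 3 SD of those wells, cut at about 18% in these data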;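 further: cells challenged with isoproterenol plus Ro 20-1724 with no NPY in test wells; Y1 agonism lowers isoproterenol-driven cAMP and reduces probe fluorescence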
NPY-Y2 agonist: counter-screen for NPY-Y1 potentiators or agonists: agonists of NPY-Y2 | shares compounds with NPY1 pot ag | HEK293 Y2-CNGC, membrane potential fluorescence, agonist mode | activation, % at 3.6 µM | actives 67% (n = 280) | AID 1698;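 active means activation above the solvent-only control wells' mean plus 3 SD, cut at about 11% in these data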;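 further: 0% = DMSO with isoproterenol and 100% = 40 nM NPY maximal response; agonism lowers cAMP so well fluorescence drops in active wells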
CNGC inh 2: counter-screen for NPY-Y1 potentiators or agonists: CNG channel inhibitors. shares compounds with NPY1 pot ag. HEK293-CNG parental, isoproterenol cAMP, membrane potential fluorescence. inhibition, % at 3.6 µM. actives 42% (n = 280). AID 1704;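 active means inhibition above the mean of stimulated solvent-only control wells plus 3 SD, cut at about 22% in these data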;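 further: 0% = isoproterenol-stimulated DMSO wells and 100% = unstimulated DMSO wells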
* hit, by the source's call. Sampled rows, rich in hits. Any-hit rate of the full collection: about 3.8%.

Results for CN(c1cccc(Cl)c1)S(=O)(=O)c1cccc(C(=O)Nc2ccc3c(c2)CCC3)c1 ?
NPY-Y1 antag: 0.9; INS promoter inh: -16.9; RAM network inh: 5.9; NPY Y2 blocker: 2.8; NPY-Y2 PAM-ag: 15.0; NPY1 pot ag: 14.3

What do the screens show for `O=C(Nc1ccc(Cl)cc1Cl)NC1CCN(S(=O)(=O)c2ccc(F)cc2)CC1`?
NPY-Y2 PAM-ag: 5.5; NPY1 pot ag: 47.8*; NPY-Y1 pot conf: 42.0; NPY-Y2 counter: 30.5; NPY-Y1 agonist: 18.1*; NPY-Y2 agonist: 12.9*; CNGC inh 2: 14.2

What do the screens show for `Cc1ccc(OC(=O)c2sc3ncn(C)c(=O)c3c2C)cc1`?
NPY-Y1 antag: 9.3; INS promoter inh: -14.3; RAM network inh: 3.8; NPY-Y2 PAM-ag: -3.9; NPY1 pot ag: 5.7

How did CCOc1ccc(Nc2nc(Nc3ccc(O)cc3)nc(C)c2[N+](=O)[O-])cc1 do in these assays?
NPY-Y1 antag: -9.2; INS promoter inh: -13.3; RAM network inh: 3.0; NPY-Y2 PAM-ag: 24.7; NPY1 pot ag: 40.2*; NPY-Y1 pot conf: 26.7; NPY-Y2 counter: 22.5; NPY-Y1 agonist: 5.3; NPY-Y2 agonist: 15.5*; CNGC inh 2: 20.2

How did COc1cccc(NC(=O)COC(=O)/C=C/c2ccc(Cl)cc2Cl)c1 do in these assays?
NPY-Y1 antag: 5.3; INS promoter inh: -12.5; RAM network inh: 7.0; NPY Y2 blocker: 11.4; NPY-Y2 PAM-ag: -0.6; NPY1 pot ag: -18.2

Results for CC1=C(C(=O)Nc2ccc(C)cc2)C(c2ccco2)NC(=O)N1 (stereo not given) ?
NPY-Y1 antag: -0.5; INS promoter inh: -19.1; RAM network inh: 4.0; NPY Y2 blocker: 1.0; NPY-Y2 PAM-ag: -1.1; NPY1 pot ag: -26.4

What do the screens show for `CCC(CC)=NNc1ccc([N+](=O)[O-])cc1[N+](=O)[O-]`?
NPY-Y1 antag: 2.6; RAM network inh: 0.4; NPY-Y2 PAM-ag: 10.2; NPY1 pot ag: 3.0

Results for CCCC(C)C(=O)Nc1ccc(S(=O)(=O)Nc2nccc(C)n2)cc1 (stereo not given) ?
NPY-Y1 antag: -5.1; INS promoter inh: 55.6; RAM network inh: 1.0; NPY-Y2 PAM-ag: 4.8; NPY1 pot ag: 17.8

How did Cc1ccc(C2(O)CN(c3ccccc3)C3=[N+]2CCS3)cc1 (stereo not given) do in these assays?
NPY-Y1 antag: 11.5; RAM network inh: -0.2; NPY Y2 blocker: 11.1; NPY-Y2 PAM-ag: -2.3; NPY1 pot ag: 1.6

What do the screens show for `COc1ccccc1Oc1ccc2c(c1)C(=O)N(c1cccc3ncccc13)C2=O`?
NPY-Y1 antag: -0.6; INS promoter inh: 20.0; RAM network inh: 1.7; NPY Y2 blocker: 1.4; NPY-Y2 PAM-ag: 24.0; NPY1 pot ag: 43.0*; NPY-Y1 pot conf: 0.6; NPY-Y2 counter: 11.6; NPY-Y1 agonist: 1.2; NPY-Y2 agonist: -5.1; CNGC inh 2: -12.8

What do the screens show for `CCOC(=O)CSc1nnc(-c2ccccc2)o1`?
NPY-Y1 antag: 9.3; INS promoter inh: 42.9; RAM network inh: 0.9; NPY Y2 blocker: 2.4; NPY-Y2 PAM-ag: -23.2; NPY1 pot ag: -26.9
